This is a sample that favours compounds with a hit; in the whole collection about 1.8% have one here.
SIAE inh = blocks human sialic acid acetylesterase. Q9HAT2. SIAE FP-Rh probe binding, fluorescence polarization. inhibition, % at 9.66 µM. 370,000 tested, 0.69% active. AID 1053197;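 active = inhibition above a cutoff: mean of compounds within the control limits plus 3 SD of those, cut at about 17% in these data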
HTRA1 inh = blocks human HTRA1 serine peptidase. Q92743. recombinant HTRA1, FP-rhodamine activity-based probe, fluorescence polarization. inhibition, % at 5.96 µM. 340,000 tested, 0.5% active. AID 504803; in the data active = inhibition above about 36%
Tn7 DDE FP = disrupts Tn7 cyclic peptide binding to fibrin D-Dimer-E complex; P02675; FP displacement of FITC-Tn7 peptide from fibrin DD(E); 0% = median of compound wells per plate; inhibition, % at 8.3 µM; 370,000 tested, 0.13% active;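 active = inhibition above the mean of compounds falling within the control limits plus 3 SD of them, cut at about 14% in these data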
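System: human fibrin DD(E); quantity: Fibrin-DD(E) at 2 µM final; also added: fluorescent Tn7 probe at 0.1 µM; compound dosing: single nominal test concentration of 8.3 µM per compound; schedule: 10 min preincubation, 3 h with tracer, room temperature; detection: fluorescence polarization of the labelled Tn7 tracer; repeats: one replicate per compound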
mABHD4 FP = inhibits mouse alpha/beta hydrolase domain 4. purified mABHD4, FP-Rh probe fluorescence polarization. inhibition, % at 8.92 µM. 370,000 tested, 0.54% active. Q8VD66;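 active = inhibition exceeding the mean over every tested compound plus 3 SD, cut at about 30% in these data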
Target sequence (Q8VD66 whole entry, looked up, the tested form may be a part): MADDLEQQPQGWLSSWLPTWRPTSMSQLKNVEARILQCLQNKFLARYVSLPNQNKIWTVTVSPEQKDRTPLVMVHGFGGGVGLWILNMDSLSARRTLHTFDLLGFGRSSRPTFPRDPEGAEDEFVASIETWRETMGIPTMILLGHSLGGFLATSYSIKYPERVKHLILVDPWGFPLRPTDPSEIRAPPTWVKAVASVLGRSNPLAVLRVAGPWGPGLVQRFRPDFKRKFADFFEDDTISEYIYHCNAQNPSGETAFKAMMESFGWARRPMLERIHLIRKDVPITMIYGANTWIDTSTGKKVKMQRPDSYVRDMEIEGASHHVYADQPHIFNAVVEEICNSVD
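assay system = mABHD4 protein | compound dosing = single nominal dose of 8.92 µM, 0.89% DMSO final | read-out basis = percent inhibition of probe binding, normalized to plate controls | schedule = Enzyme–compound pre-incubation 45 min, then probe 60 min, both 25 °C | detection = fluorescence polarization, excitation 525 nm, emission 598 nm, BODIPY TMR filters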
TCR-CD3 inh = blocks the human TCR-CD3 interaction; TAMRA-labeled TCR probe fluorescence, biochemical; inhibition, % at 9.4 µM; 360,000 tested, 0.37% active; AID 651800; in the data active = inhibition above about 19%;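 also: recombinant mutant TCR 2C K166C tagged with TAMRA read by polarization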
Tn6 DDE FP = DD(E)-Tn6 binding inhibition, primary FP screen; P02675; Fibrin DD(E) TRITC-Tn6 fluorescence polarization displacement; inhibition, % at 8.3 µM; 370,000 tested, 0.21% active; AID 720509;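 active = inhibition above a per-campaign cutoff: mean of compounds within control limits plus 3 SD, cut at about 15% in these data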
SIAE confirm = confirmation of human SIAE inhibitors | 2,300 tested, 13% active | SIAE FP-Rh activity-based probe, fluorescence polarization | inhibition, % at 9.66 µM | shares compounds with SIAE inh;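 active = mean inhibition of the replicates above the hit cutoff set in the primary screen, cut at about 17% in these data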;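 also: inhibitors lower polarization as more probe stays unbound to SIAE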
Hits are given with their value; . = inactive; / = not tested or not shown.

SMILES	SIAE inh	HTRA1 inh	Tn7 DDE FP	mABHD4 FP	TCR-CD3 inh	Tn6 DDE FP	SIAE confirm
O=C(N[C@@H]1C[C@@H]2O[C@@H](CO)CC[C@@H]2O[C@@H]1CCc1ccc(-c2cccnc2)cc1)c1cccc(F)c1	.	/	.	.	/	.	/
CN(C)/C=N/C(=S)Nc1cc(Cl)cc(Cl)c1	17.3	.	.	.	.	.	.
CCOCCCNC(=O)CN1C(=O)CSc2ccc(S(=O)(=O)N3CCOCC3)cc21	.	.	.	.	.	.	/
CC(C)(C)OC(=O)N1CCN(C(=O)Nc2ccc3c(c2)OCCO3)CC1	18.2	.	.	.	.	.	.
Nc1ccc(NC(=S)Nc2ccccc2)cc1	17.2	.	.	.	.	.	.
CC(=O)N1CCC2(CC1)C/C(=N\NC(=S)Nc1ccccc1C)c1cc(O)ccc1O2	18	.	.	.	.	.	.
C#CCN1CC(N(C)CCOC(=O)CC2C=CCC2)CS1(=O)=O (configuration not stated)	.	/	.	.	/	.	/
O=C(/C=C/c1ccccc1)N1CCN(CC(O)COc2ccccc2)CC1 (configuration not stated)	19	.	.	.	.	.	.
COc1ccc(-c2csc(N3CCN(c4cc(C)nc5ccccc45)CC3)n2)cc1OC	20.4	.	.	.	.	.	.
COc1ccc(C2Nc3ccccc3C(=O)N2Cc2cccnc2)cc1COc1c(C)cccc1C (configuration not stated)	.	/	.	.	/	.	/
COc1ccc(S[C@]2(C(=O)N3CCOCC3)CC(=O)N(c3ccccc3)[C@@H]2c2ccc(OC)cc2)cc1	.	/	.	.	/	.	/
O=C(OCc1ccccc1)[C@H](Cc1ccccc1)NC(=O)[C@@H]1CC=C[C@@H]2CCN(Cc3ccc(Cl)cc3)C(=O)[C@@H]21	.	/	.	.	/	.	/
O=C(COC(=O)c1cccnc1Cl)Nc1ccc(N2CCOCC2)cc1	.	.	.	.	.	.	/
Cc1cc(C)cc(N/C(N)=N/c2nc(C)cc(C)n2)c1	22.6	.	.	.	.	.	.
CC1(c2ccccc2)NC(=O)N(CC(=O)Nc2ccc(N3CCOCC3)cc2)C1=O (configuration not stated)	19.1	.	.	.	.	.	.
COc1cc(/C=N/NC(=O)c2ccc(COc3cc(C)ccc3C(C)C)cc2)cc(OC)c1O	21.9	.	.	.	.	.	.
CCOc1cc(N2CCOCC2)c(OCC)cc1NC(=O)CN1C(=O)NC2(CCCCC2C)C1=O (configuration not stated)	.	.	.	.	.	.	/
NC(=S)N/N=C/c1ccccc1[N+](=O)[O-]	.	.	.	.	.	.	/
S=c1[nH]ncn1/N=C/c1ccccn1	17.1	.	.	.	.	.	.
Nc1ccn([C@@H]2O[C@H](C(=O)NCc3ccc4c(c3)OCO4)[C@@H](O)[C@H]2O)c(=O)n1	51.7	/	.	.	.	.	49.5
CCOC(=O)C1=NOC(C(=O)NCc2ccccc2)(C(=O)c2ccc(OC)cc2)C1 (configuration not stated)	.	/	.	.	/	.	/
Cc1cc(O)c(Sc2ncn[nH]2)cc1NS(=O)(=O)c1ccc(Cl)cc1	.	.	.	.	.	.	/
COc1cc(/C=N\NC(=O)c2ccc(-c3ccccc3)cc2)cc(OC)c1O	27.9	.	.	.	.	.	.
c1ccc2c(c1)CCN(c1nc3ccccc3n3cnnc13)C2	18.0	.	.	.	.	.	.
COc1ccccc1NC(=S)N/N=C1\CC(C)(C)Oc2ccc(O)cc21	34	.	.	.	.	.	.
SMILES	SIAE inh	HTRA1 inh	Tn7 DDE FP	mABHD4 FP	TCR-CD3 inh	Tn6 DDE FP	SIAE confirm
CCc1cccc(NC(=O)Nc2cccs2)c1	17.2	.	.	.	.	.	.
COc1ccc(Cn2c(NC(=O)c3ccccc3)nc(Cc3ccccc3)c2Cc2ccccc2)cc1	.	/	.	.	/	.	/
CCC(=O)NCCSc1c[nH]c2ccccc12	.	.	.	.	.	.	/
COc1cc(/C=N/NC(=O)c2ccc3nc[nH]c3c2)cc(OC)c1OC(C)=O	.	.	.	.	.	.	/
CCC(=O)N1CCc2cc(Br)c(S(=O)(=O)N3CCC(C(=O)NCCCOC(C)C)CC3)cc21	.	/	.	.	/	.	/
CCC1(c2ccccc2)NC(=O)N(CC(=O)Nc2ccc3c(c2)CCC3)C1=O (configuration not stated)	.	.	.	.	.	.	/
CN1C(=O)c2cc(NS(=O)(=O)c3ccc(F)cc3)ccc2OC[C@H]2O[C@@H](CC(=O)NCC(F)(F)F)CC[C@@H]21	.	/	.	.	/	.	/
COc1ccc(NS(=O)(=O)c2cccs2)cc1S(=O)(=O)N1CCCCC1	19.4	.	.	.	.	.	.
O=C(NCc1ccncc1)C1CCN(S(=O)(=O)c2cccc(C(F)(F)F)c2)CC1	.	.	.	.	.	.	/
COc1cc(-c2nnc(CSc3nnc(Nc4ccc(Oc5ccccc5)cc4)s3)o2)cc(OC)c1OC	19.4	.	.	.	.	.	.
CCCCSCCCNC(=O)CS(=O)Cc1nc(-c2cccc(C)c2)oc1C (configuration not stated)	.	.	.	.	.	.	/
CN(C)c1ccc(NC(=O)CSc2nc(N)c(C(=O)Nc3ccc(N(C)C)cc3)s2)cc1	20	.	.	.	.	.	.
COC(=O)C1CN(Cc2cn(Cc3ccc(C)cc3)nn2)CCS(=O)(=O)N1Cc1ccc(C)cc1 (configuration not stated)	.	/	.	.	/	.	/
COc1ccccc1CCNC(=O)c1c(N)[nH]c(C(=O)c2ccccc2)c1-c1ccc(Br)cc1	17.9	/	.	.	.	.	.
CC1=NN(c2ccc(S(=O)(=O)O)cc2C)C(=O)C1	20	.	.	.	.	.	.
O=C(COC(=O)c1ccccc1O)Nc1ccc(N2CCOCC2)cc1	17.3	.	.	.	.	.	.
COC(=O)C[C@H]1CC[C@H]2[C@H](COc3ccc(NS(=O)(=O)c4cccc(OC)c4)cc3C(=O)N2C)O1	.	/	.	.	/	.	/
COCCNC(=O)c1cccc(OC2CCN(Cc3cccc(C(C)=O)c3)CC2)c1	26.5	.	.	.	.	.	.
CCC1CCC(N2CCN(c3ccc([N+](=O)[O-])cc3)CC2)CC1 (configuration not stated)	.	.	.	.	.	.	/
O=C1NC(=Nc2ccccc2)S/C1=C\C=C\c1ccco1	23.8	.	.	.	.	.	.
CC(C)C[C@H]1COc2cc(Br)ccc2S(=O)(=O)N1Cc1cn(Cc2ccc(C(F)(F)F)cc2)nn1	.	/	.	.	/	.	/
Cc1ccc(S(=O)(=O)N2CCCC2C(=O)N2CCc3ccccc3C2)cc1C (configuration not stated)	.	/	.	.	/	.	/

Compound activity: PubChem BioAssay, The Scripps Research Institute Molecular Screening Center
